Source: ChEMBL document CHEMBL1143019, “Hybrid molecules of estrone: new compounds with potential antibacterial, antifungal, and antiproliferative activities” (2007)

Key:
[1] = tested on: Trichophyton benhamiae; assay: Antifungal activity against Trichophyton mentagrophytes 445 after 120 hrs; assay type: functional, Arthroderma benhamiae
In short: (§1)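 Same modified M27-A microdilution with the mold inoculum of 0.5–5×10⁴ CFU/mL. Medium was RPMI 1640 with L-glutamine, no bicarbonate, and 0.165 M MOPS at pH 7.0. Twofold dilutions from 250 to 0.49. Incubated at 35 °C in a humid atmosphere.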

[2] = tested on: Mycobacterium kansasii; assay: Antimicrobial activity against Mycobacterium kansasii My 6509/96 after 7 days; assay type: functional; conditions: 168 h
In short: (§2)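 Run in Šula semisynthetic liquid medium containing bovine serum. Compounds added as DMSO solutions at final concentrations of […]. Each strain was also inoculated onto Löwenstein–Jensen medium to control inoculum sterility and growth.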

[3] = tested on: Candida tropicalis; assay: Antifungal activity against Candida tropicalis 156 after 24 hrs; assay type: functional
In short: (§3)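 Modified NCCLS M27-A broth microdilution with clinical isolates subcultured on Sabouraud dextrose agar. Suspensions diluted 1:50 in RPMI 1640 to give a final inoculum of 0.5–2.5×10³ CFU/mL for yeasts or 0.5–5×10⁴ CFU/mL for molds. The RPMI had L-glutamine, no bicarbonate, and 0.165 M MOPS to pH 7.0. Twofold dilutions from 250 to 0.49. Plates held at 35 °C, humid, without agitation. MIC is the lowest concentration giving ≥80% inhibition versus drug-free control, read at 24 and 48 h.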

[4] = tested on: Pichia kudriavzevii; assay: Antifungal activity against Candida krusei E28 after 48 hrs; assay type: functional; in short: as §3
[5] = tested on: Pichia kudriavzevii; assay: Antifungal activity against Candida krusei E28 after 24 hrs; assay type: functional; in short: as §3
[6] = tested on: Candida albicans; assay: Antifungal activity against Candida albicans ATCC 44859 after 24 hrs; assay type: functional; conditions: ATCC 44859, 24 h; in short: as §3
[7] = tested on: Mycobacterium kansasii; assay: Antimicrobial activity against Mycobacterium kansasii My 235/80 after 7 days; assay type: functional; conditions: 168 h; in short: as §2
[8] = tested on: Aspergillus fumigatus; assay: Antifungal activity against Aspergillus fumigatus 231 after 48 hrs; assay type: functional; in short: as §3
[9] = tested on: Micrococcus luteus; assay: Antibacterial activity against Micrococcus luteus ATCC 10240 after 24 hrs by microbroth dilution method; assay type: functional; conditions: ATCC 10240, 24 h
In short: (§4)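 Microbroth dilution per NCCLS guidelines. Bacteria grown overnight at 37 °C in Mueller–Hinton broth. Compound solution serially diluted twofold in MHB, then wells inoculated to a final 5×10⁵ CFU/mL. Incubated 24 h at 37 °C. MIC (µg/mL) read on an automatic plate reader as the lowest dilution allowing no visible growth.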

[10] = tested on: Trichosporon beigelii; assay: Antifungal activity against Trichosporon beigelii 1188 after 48 hrs; assay type: functional; in short: as §3
[11] = tested on: Candida tropicalis; assay: Antifungal activity against Candida tropicalis 156 after 48 hrs; assay type: functional; in short: as §3
[12] = tested on: Mycobacterium tuberculosis; assay: Antimicrobial activity against Mycobacterium tuberculosis My 331/88 after 21 days; assay type: functional; conditions: 504 h
[13] = tested on: Staphylococcus aureus; assay: Antibacterial activity against Staphylococcus aureus SG 511 after 24 hrs by micro-broth dilution method; assay type: functional; conditions: SG 511, 24 h; in short: as §4
[14] = tested on: Aspergillus fumigatus; assay: Antifungal activity against Aspergillus fumigatus 231 after 24 hrs; assay type: functional; in short: as §3
[15] = tested on: Trichophyton benhamiae; assay: Antifungal activity against Trichophyton mentagrophytes 445 after 72 hrs; assay type: functional, Arthroderma benhamiae; in short: as §1
[16] = tested on: Mycolicibacterium vaccae; assay: Antimicrobial activity against Mycobacterium vaccae 10670 after 24 hrs by micro-broth dilution method; assay type: functional; in short: as §4
[17] = tested on: Staphylococcus aureus; assay: Antibacterial activity against methicillin-resistant Staphylococcus aureus 994/93 after 24 hrs by micro-broth dilution method; assay type: functional
In short: (§5)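 Broth microdilution per NCCLS in Mueller–Hinton broth. Overnight cultures grown at 37 °C. Compound serially diluted twofold, then wells inoculated to a final 5×10⁵ CFU/mL. Plates held at 37 °C for 24 h. MIC (µg/mL) read on an automatic plate reader as the lowest dilution with no visible growth.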

[18] = tested on: HeLa; assay: Cytotoxicity against human HeLa cells after 72 hrs; assay type: functional
In short: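 About 10,000 cells per well in RPMI 1640 were preincubated 48 h without compound. The 10 test concentrations were then applied onto the monolayers and incubated 72 h at 37 °C in humidified 5% CO₂. Monolayers fixed with glutaraldehyde, stained with 0.05% methylene blue, and eluted with 0.33 N HCl; optical density measured at 630 nm.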

[19] = tested on: Nakaseomyces glabratus; assay: Antifungal activity against Candida glabrata 20/I after 48 hrs; assay type: functional; in short: as §3
[20] = tested on: Mycolicibacterium fortuitum; assay: Antimicrobial activity against Mycobacterium fortuitum Borstel after 24 hrs by microbroth dilution method; assay type: functional; in short: as §4
[21] = tested on: Staphylococcus aureus; assay: Antibacterial activity against methicillin-resistant Staphylococcus aureus 134/94 after 24 hrs by microbroth dilution method; assay type: functional; in short: as §5
[22] = tested on: K562; assay: Antiproliferative activity against human K562 cells after 72 hrs; assay type: functional; conditions: K562, 72 h
In short: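 About 10,000 suspension cells per well in RPMI 1640 with 10% heat-inactivated FBS and penicillin/streptomycin, without HEPES. Exposed to 10 concentrations for 72 h at 37 °C in humidified 5% CO₂. Wells diluted 1:50 in CASYTON and counted electronically, each result the mean of three successive counts. GI50 is where the concentration–response curve crosses 50% of control cell count.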

[23] = tested on: L929; assay: Antiproliferative activity against mouse L929 cells after 72 hrs; assay type: functional; conditions: L929, 72 h
In short: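 About 10,000 adherent cells per well in RPMI 1640 with 10% heat-inactivated FBS and penicillin/streptomycin, without HEPES. Exposed to 10 concentrations for 72 h at 37 °C in humidified 5% CO₂. Monolayers fixed with glutaraldehyde, stained 15 min with 0.05% methylene blue, and eluted with 0.33 N HCl; OD read at 630 nm. GI50 derived from dose–response curves relative to control.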

[24] = tested on: Lichtheimia corymbifera; assay: Antifungal activity against Absidia corymbifera 272 after 24 hrs; assay type: functional; in short: as §3
[25] = tested on: Candida albicans; assay: Antifungal activity against Candida albicans ATCC 44859 after 48 hrs; assay type: functional; conditions: ATCC 44859, 48 h; in short: as §3
[26] = tested on: Mycobacterium tuberculosis; assay: Antimicrobial activity against Mycobacterium tuberculosis My 331/88 after 14 days; assay type: functional; conditions: 336 h
[27] = tested on: Lichtheimia corymbifera; assay: Antifungal activity against Absidia corymbifera 272 after 48 hrs; assay type: functional; in short: as §3
[28] = tested on: Mycobacterium kansasii; assay: Antimicrobial activity against Mycobacterium kansasii My 235/80 after 21 days; assay type: functional; conditions: 504 h; in short: as §2
[29] = tested on: Mycobacterium kansasii; assay: Antimicrobial activity against Mycobacterium kansasii My 235/80 after 14 days; assay type: functional; conditions: 336 h; in short: as §2
[30] = tested on: Nakaseomyces glabratus; assay: Antifungal activity against Candida glabrata 20/I after 24 hrs; assay type: functional; in short: as §3
[31] = tested on: Enterococcus faecalis; assay: Antibacterial activity against Enterococcus faecalis 1528 after 24 hrs by micro-broth dilution method; assay type: functional; in short: as §4
[32] = tested on: Mycolicibacterium smegmatis; assay: Antimicrobial activity against Mycobacterium smegmatis SG 987 after 24 hrs by micro-broth dilution method; assay type: functional; in short: as §4
[33] = tested on: Mycobacterium avium; assay: Antimicrobial activity against Mycobacterium avium My 330/88 after 14 days; assay type: functional; conditions: 336 h
[34] = tested on: Mycolicibacterium aurum; assay: Antimicrobial activity against Mycobacterium aurum SB 66 after 24 hrs by micro-broth dilution method; assay type: functional; in short: as §4
[35] = tested on: Mycobacterium kansasii; assay: Antimicrobial activity against Mycobacterium kansasii My 6509/96 after 14 days; assay type: functional; conditions: 336 h; in short: as §2
[36] = tested on: Trichosporon beigelii; assay: Antifungal activity against Trichosporon beigelii 1188 after 24 hrs; assay type: functional; in short: as §3
[37] = tested on: Mycobacterium avium; assay: Antimicrobial activity against Mycobacterium avium My 330/88 after 21 days; assay type: functional; conditions: 504 h
[38] = tested on: Mycobacterium kansasii; assay: Antimicrobial activity against Mycobacterium kansasii My 6509/96 after 21 days; assay type: functional; conditions: 504 h; in short: as §2

C[C@]12CC[C@@H]3c4ccc(OCCCCCCC[n+]5ccc(SCc6ccccc6)cc5)cc4CC[C@H]3[C@@H]1CCC2=O.[Br-]
MIC [1]: 7.8 µM
MIC [2]: 8 µM
MIC [3]: 15.6 µM
MIC [4]: 7.8 µM
MIC [5]: 7.8 µM
MIC [6]: 3.9 µM
MIC [7]: 8 µM
MIC [8]: 31 µM
MIC [9]: 0.4 µg/mL
MIC [10]: 7.8 µM
MIC [11]: 15.6 µM
MIC [12]: 8 µM
MIC [13]: 3.12 µg/mL
MIC [14]: 15.6 µM
MIC [15]: 7.8 µM
MIC [16]: 1.56 µg/mL
MIC [17]: 3.12 µg/mL
CC10 [18]: 1.2 µg/mL
CC50 ([18]; Homo sapiens, HeLa, 72 h): 3.1 µg/mL
MIC [19]: 15.6 µM
MIC [20]: 6.25 µg/mL
MIC [21]: 3.12 µg/mL
GI50 [22]: 2.3 µg/mL
GI50 [23]: 4 µg/mL
MIC [24]: 31 µM
MIC [25]: 3.9 µM
MIC [26]: 4 µM
MIC [27]: 31 µM
MIC [28]: 8 µM
MIC [29]: 8 µM
MIC [30]: 15.6 µM
MIC [31]: 6.25 µg/mL
MIC [32]: 1.56 µg/mL
MIC [33]: 2 µM
MIC [34]: 3.12 µg/mL
MIC [35]: 8 µM
MIC [36]: 3.9 µM
MIC [37]: 2 µM
MIC [38]: 16 µM
